Measured values collected from several papers.
Each line is one published result; the experiments were not run side by side.

SMILES | tested on | test | test system | setting | measurement | result
Cc1ncc2n1-c1ccc(Cl)cc1C(c1ccccc1F)=NC2 | – | metabolic stability | human, hepatocytes | 1 µM, 4 h | compound remaining | 26%
Cc1nccn1CCCCOc1cc2oc(=O)ccc2cc1O | HepG2.2.15 | cell growth or viability, MTT | – | 9 days | CC50 | > 648 µM
C#Cc1ccc2c(c1)C(c1ccccc1F)=N[C@@H](C)c1c(C(=O)OCC(F)(F)F)ncn1-2 | – | metabolic stability | human, liver microsomes | 10 min | compound remaining | < 5%
COc1cc([C@@H]2c3cc4c(cc3[C@H](O)[C@H]3COC(=O)[C@H]23)OCO4)cc(OC)c1OC | L6 | cell growth or viability, resazurin | – | 72 h | IC50 | 0.169 µM
N=c1c2c(-c3ccccc3)c(-c3ccccc3)n(Cc3ccccc3)c2ncn1[C@H]1CC[C@H](O)CC1 | – | metabolic stability | human, hepatocytes | 1 µM, 4 h | compound remaining | 86%
Cc1nc(C(=O)N2CCC[C@H]2C(=O)N[C@@H](CCC2CCCCC2)C(=O)N[C@@H](CC(C)C)C(=O)NC(C)(C)C(=O)N[C@@H](CC(C)C)C(=O)N(C)[C@@H](CC(C)C)C(=O)NC(C)(C)C(=O)NC(C)(C)C(=O)NCCC(=O)NC2(CN(C)C)CCC2)co1 | L6 | cell growth or viability, resazurin | – | 68 h | IC50 | > 8.45 µM
Cc1ncc2n1-c1ccc(Cl)cc1C(c1ccccc1F)=NC2 | – | metabolic stability | human, liver microsomes | 1 µM, 30 min | compound remaining | < 7%
CCOC(=O)c1ncn2c1[C@H](C)N=C(c1ccccc1F)c1cc(C3CC3)ccc1-2 | – | metabolic stability | human, liver microsomes | 20 min | compound remaining | < 5%
O=c1ccc2cc(O)c(OCCCCCn3ccnc3)cc2o1 | HepG2.2.15 | cell growth or viability, MTT | – | 9 days | CC50 | 140 µM
COc1cc([C@@H]2c3cc4c(cc3[C@H](O)[C@H]3COC(=O)[C@H]23)OCO4)cc(OC)c1OC | L6 | cell growth or viability, resazurin | – | 70 h | IC50 | 0.05 µM
